Data on 16 molecules can be found in ChEMBL document CHEMBL1124278, “Heterocyclic quinones with potential antitumor activity. 2. Synthesis and antitumor activity of some benzimidazole-4,7-dione derivatives” (1988).

For test [1], the system named is P338. Nature of the test: Antitumor activity against P338 leukemia cells measured as T/C(average survival time of treated mice/control mice*100)at 6.25 mg/kg, ip optimal dose on days 1-5 in mice. In kind it is functional. As to conditions: Mus musculus, route intraperitoneal. In a few lines:
(§1)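 Five CD2F1 mice per group received 10⁶ P388 lymphocytic leukemia cells ip on day 0. Drug was given ip daily on days 1–5, following NCI protocols. %T/C is mean survival time of treated over control mice × 100, taken at the optimal dose; the toxic dose level was also recorded.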

Test [2] concerns P338. The test is described as follows: Antitumor activity against P338 leukemia cells measured as toxic level at 3.12 mg/kg, ip optimal dose on day 1 in mice. As to conditions: route intraperitoneal. In kind it is functional, Mus musculus. An outline of the steps:
(§2)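 Groups of five mice were inoculated ip with 10⁶ P388 (P338) lymphocytic leukemia cells on day 0. The drug was given as a single ip injection on day 1, following NCI protocols. Optimal dose, maximum % T/C and toxic level are in mg/kg. % T/C = (average survival time of treated mice / control mice) × 100.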

The test system of test [3] is P338. Nature of the test: Antitumor activity against P338 leukemia cells measured as toxic level at 6.25 mg/kg, ip optimal dose on days 1-5 in mice. As to conditions: route intraperitoneal. In kind it is functional, Mus musculus. In a few lines:
(§3)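 Groups of five mice were inoculated ip with 10⁶ P388 (P338) lymphocytic leukemia cells on day 0. Drug was injected ip daily on days 1–5, following NCI protocols. Optimal dose, maximum % T/C and toxic level are in mg/kg. % T/C = (average survival time of treated mice / control mice) × 100.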

In test [4] the test system is P338. Nature of the test: Antitumor activity against P338 leukemia cells measured as T/C at 3.12 mg/kg, ip optimal dose on day 1 in mice. The test is classed as functional. The conditions noted are these: Mus musculus, 24 h, route intraperitoneal. In a few lines: (§4)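 Groups of five CD2F1 mice were inoculated ip with 10⁶ P388 lymphocytic leukemia cells on day 0. Drug was given as a single ip injection on day 1, following NCI protocols. %T/C = (average survival time of treated mice / control mice) × 100, taken at the optimal dose; the toxic dose level was also recorded.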

Test [5] has as its system P338. Nature of the test: Antitumor activity against P338 leukemia cells measured as toxic level at 3.12 mg/kg, ip optimal dose on days 1-5 in mice. In kind it is functional, Mus musculus. As to conditions: route intraperitoneal. An outline of the steps:
as §3

Test [6] concerns P338. The test is described as follows: Antitumor activity against P338 leukemia cells measured as T/C(average survival time of treated mice/control mice*100)at 3.12 mg/kg, ip optimal dose on days 1-5 in mice. The test is classed as functional. As to conditions: Mus musculus, route intraperitoneal. In a few lines:
as §1

For test [7], the system named is P338. The test is described as follows: Antitumor activity against P338 leukemia cells measured as toxic level at 6.25 mg/kg, ip optimal dose on day 1 in mice. In kind it is functional, Mus musculus. As to conditions: route intraperitoneal. In a few lines: as §2
Test [8] relates to P338. Nature of the test: Antitumor activity against P338 leukemia cells measured as T/C(average survival time of treated mice/control mice*100)at 6.25 mg/kg, ip optimal dose on day 1 in mice. The test is classed as functional. The conditions noted are these: Mus musculus, 24 h, route intraperitoneal. An outline of the steps:
as §4

The subject of test [9] is P338. The test is described as follows: Antitumor activity against P338 leukemia cells measured as T/C(average survival time of treated mice/control mice*100)at 25 mg/kg, ip optimal dose on day 1 in mice. In kind it is functional. As to conditions: Mus musculus, 24 h, route intraperitoneal. An outline of the steps:
as §4

The subject of test [10] is P338. The test is described as follows: Antitumor activity against P338 leukemia cells measured as toxic level at 25 mg/kg, ip optimal dose on day 1 in mice. The test is classed as functional, Mus musculus. The conditions noted are these: route intraperitoneal. In a few lines: as §2
Test [11] relates to P338. The test is described as follows: Antitumor activity against P338 leukemia cells measured as toxic level at 0.4 mg/kg, ip optimal dose on day 1 in mice. As to conditions: route intraperitoneal. The test is classed as functional, Mus musculus. An outline of the steps: as §2
Test [12] deals with P338. Nature of the test: Antitumor activity against P338 leukemia cells measured as toxic level at 0.4 mg/kg, ip optimal dose on days 1-5 in mice. In kind it is functional, Mus musculus. As to conditions: route intraperitoneal. An outline of the steps:
as §3

For test [13], the system named is P338. Nature of the test: Antitumor activity against P338 leukemia cells measured as T/C(average survival time of treated mice/control mice*100)at 0.4 mg/kg, ip optimal dose on day 1 in mice. In kind it is functional. As to conditions: Mus musculus, 24 h, route intraperitoneal. In a few lines:
as §4

In test [14] the test system is P338. Nature of the test: Antitumor activity against P338 leukemia cells measured as T/C(average survival time of treated mice/control mice*100)at 0.4 mg/kg, ip optimal dose on days 1-5 in mice. The test is classed as functional. As to conditions: Mus musculus, route intraperitoneal. An outline of the steps:
as §1

Test [15] concerns P338. The test is described as follows: Antitumor activity against P338 leukemia cells measured as toxic level at 1.56 mg/kg, ip optimal dose on days 1-5 in mice. The test is classed as functional, Mus musculus. As to conditions: route intraperitoneal. An outline of the steps: as §3
Test [16] relates to P338. Nature of the test: Antitumor activity against P338 leukemia cells measured as T/C(average survival time of treated mice/control mice*100)at 1.56 mg/kg, ip optimal dose on days 1-5 in mice. The test is classed as functional. The conditions noted are these: Mus musculus, route intraperitoneal. In a few lines:
as §1

In test [17] the test system is P338. The test is described as follows: Antitumor activity against P338 leukemia cells measured as toxic level at 12.5 mg/kg, ip optimal dose on days 1-5 in mice. In kind it is functional, Mus musculus. The conditions noted are these: route intraperitoneal. In a few lines:
as §3

For test [18], the system named is P338. The test is described as follows: Antitumor activity against P338 leukemia cells measured as T/C(average survival time of treated mice/control mice*100)at 12.5 mg/kg, ip optimal dose on days 1-5 in mice. The conditions noted are these: Mus musculus, route intraperitoneal. In kind it is functional. In a few lines:
as §1

For test [19], the system named is P338. The test is described as follows: Antitumor activity against P338 leukemia cells measured as toxic level at 25 mg/kg, ip optimal dose on days 1-5 in mice. As to conditions: route intraperitoneal. In kind it is functional, Mus musculus. An outline of the steps:
as §3

The subject of test [20] is P338. The test is described as follows: Antitumor activity against P338 leukemia cells measured as T/C(average survival time of treated mice/control mice*100)at 25 mg/kg, ip optimal dose on days 1-5 in mice. In kind it is functional. As to conditions: Mus musculus, route intraperitoneal. An outline of the steps: as §1

Each structure is given as a SMILES string.

`O=C1C=CC(=O)c2[nH]c(CO)nc21` showed a survival at 6.25 mg/kg in the test on P338 [1] of 110%. The Toxic level in the test with P338 [2] and in the test with P338 [3] was 12.5 mg/kg in each case. Further, the survival at 3.12 mg/kg in the test on P338 [4] was 105%.

`Cc1nc2c([nH]1)C(=O)C=CC2=O` showed a Toxic level in the test on P338 [5] of 6.25 mg/kg. This molecule also had a survival at 3.12 mg/kg with P338 [6] of 100%.

With `O=C1C=CC(=O)c2[nH]cnc21`, the survival at 6.25 mg/kg in the test on P338 [1] was 110%; in the test on P338 [8], 105%. The results for the Toxic level in the test on P338 [7] and with P338 [3] were 12.5 mg/kg and 25 mg/kg, respectively.

In the test with P338 [9], `CC1=C(C)C(=O)c2c(ncn2C)C1=O` returned a survival at 25 mg/kg of 95%. In the test with P338 [10], this molecule gave a Toxic level of 100 mg/kg.

On to `Cn1cnc2c1C(=O)C=CC2=O`, for which the Toxic level with P338 [11] worked out at 3.12 mg/kg; with P338 [12] it was 6.25 mg/kg. Also, the survival at 0.4 mg/kg in the test on P338 [13] turned out to be 76%; with P338 [14], 95%.

In turn, `O=C(Nc1ccccc1)OCc1nc2c([nH]1)C(=O)C=CC2=O` displayed a survival at 6.25 mg/kg with P338 [1] of 146%. The molecule also displayed a Toxic level in the test on P338 [3] of 25 mg/kg.

Take `O=C1C(Br)=C(Br)C(=O)c2[nH]cnc21`: the Toxic level in the test on P338 [15] is 12.5 mg/kg. This molecule displayed a survival at 1.56 mg/kg in the test on P338 [16] of 130%.

Regarding `O=C1C(CCl)=CC(=O)c2[nH]cnc21`, the Toxic level in the test on P338 [5] was 12.5 mg/kg. The molecule further came in with a survival at 3.12 mg/kg in the test with P338 [6] of 95%.

As for `CC1=C(C)C(=O)c2[nH]c(C)nc2C1=O`, the Toxic level in the test with P338 [17] amounted to 100 mg/kg. Also, in the test on P338 [18], the survival at 12.5 mg/kg turned out to be 110%.

Molecule `O=C1C(Br)=C(N2CC2)C(=O)c2[nH]cnc21` registered a survival at 6.25 mg/kg with P338 [1] of 156%. Moreover, in the test on P338 [3], the Toxic level was determined as 12.5 mg/kg.

With `O=C1C=C(NCc2ccccc2)C(=O)c2[nH]cnc21`, the survival at 25 mg/kg in the test on P338 [9] was 90%. Also, the Toxic level in the test with P338 [10] turned out to be 100 mg/kg; in the test on P338 [5], 150 mg/kg. In the test with P338 [6], this molecule registered a survival at 3.12 mg/kg of 105%.

Regarding `O=C1C(Cl)=CC(=O)c2[nH]cnc21`, in the test on P338 [7], the Toxic level was determined as 12.5 mg/kg. This molecule registered a survival at 6.25 mg/kg in the test on P338 [8] of 117%.

Molecule `CCn1cnc2c1C(=O)C(C)=C(C)C2=O` displayed a survival at 25 mg/kg in the test with P338 [9] of 100%. The molecule also had a Toxic level with P338 [10] of 100 mg/kg.

`CC1CN1C1=C(Br)C(=O)c2[nH]cnc2C1=O` (stereo not given) registered a survival at 6.25 mg/kg in the test with P338 [1] of 136%. The same molecule registered a Toxic level in the test on P338 [3] of 12.5 mg/kg.

`NC1=C(Br)C(=O)c2[nH]cnc2C1=O` gave a survival at 6.25 mg/kg in the test with P338 [1] of 154%. This molecule returned a Toxic level in the test on P338 [3] of 25 mg/kg.

Regarding `CC1=C(C)C(=O)c2[nH]cnc2C1=O`, in the test on P338 [19], the Toxic level was 200 mg/kg. In the test on P338 [20], this molecule came in with a survival at 25 mg/kg of 130%.
